Source: PubChem BioAssay (Broad Institute)
AF4-AF9 inh: inhibitors of human MLL-AF4/AF9 interaction | P42568 | AlphaScreen, biotin-AF4 peptide binding to FLAG-AF9 | inhibition, % at 10 µM | hit rate 0.47% among 350,000;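 active = every replicate reaching a set inhibition limit, whatever the replicate mean, cut at about 25% in these data; inconclusive = mean inhibition reaches that limit but some replicates miss it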;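 note: 0% = plate neutral control median and 100% = total signal loss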
Target sequence (P42568 whole entry, looked up): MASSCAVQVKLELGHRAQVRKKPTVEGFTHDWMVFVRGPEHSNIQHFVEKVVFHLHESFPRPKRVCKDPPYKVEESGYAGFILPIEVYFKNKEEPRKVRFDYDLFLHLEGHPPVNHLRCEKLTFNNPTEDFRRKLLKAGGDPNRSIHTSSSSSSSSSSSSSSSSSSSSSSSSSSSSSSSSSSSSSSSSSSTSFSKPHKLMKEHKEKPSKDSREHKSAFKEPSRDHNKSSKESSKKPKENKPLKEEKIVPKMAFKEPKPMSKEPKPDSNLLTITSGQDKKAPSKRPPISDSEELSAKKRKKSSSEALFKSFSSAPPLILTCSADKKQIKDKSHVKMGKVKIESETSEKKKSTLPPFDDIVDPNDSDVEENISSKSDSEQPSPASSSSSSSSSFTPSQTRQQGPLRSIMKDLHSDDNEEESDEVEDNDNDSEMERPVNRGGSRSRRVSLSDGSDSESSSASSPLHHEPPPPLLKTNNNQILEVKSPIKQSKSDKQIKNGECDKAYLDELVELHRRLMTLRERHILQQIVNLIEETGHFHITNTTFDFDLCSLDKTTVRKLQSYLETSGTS
DENV2 CPE rescue: inhibitors of DENV2 cytopathic effect | DENV2-infected cells, cytopathic effect rescue, plate reader | CPE inhibition, % at 9.99 µM | hit rate 1.7% among 350,000 | AID 651640; in the data active = CPE inhibition above about 20%, passing the limit was not always enough; inconclusive = no clear call, values can overlap the other calls; tested in BHK-21 cells;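 note: 0% = median of neutral control wells and 100% = median of positive control wells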
CaV13 FRET inh: Disruptors of the CACNA1D IQ motif to Ca2+-dependent inactivation inhibitor domain association, primary screening, Förster resonance energy transfer in intact living …. inhibition, % at 12.3 µM. HEK cells, CFP/YFP FRET ICDI-IQ, plate reader, 10 min; percent FRET-ratio fall versus neutral wells. hit rate 0.098% among 340,000;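 active = mean replicate inhibition of at least 30% and at least 1% of replicates passing that level; inconclusive = only one of the two criteria is met; inactive = neither criterion is met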;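 note: 0% = median of the neutral control wells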
S100A4 inh HTS: inhibitors of human S100A4 binding to myosin IIA peptide; P26447; S100A4/TAMRA-MyoIIA peptide fluorescence polarization; inhibition, % at 10.7 µM; hit rate 0.14% among 360,000; AID 652163;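 active = mean inhibition of at least 70% across replicates, with every replicate also reaching that level; inconclusive = mean inhibition reaches 70% but some replicates fall short; inactive = mean inhibition below 70%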
Target sequence (P26447 whole entry, looked up): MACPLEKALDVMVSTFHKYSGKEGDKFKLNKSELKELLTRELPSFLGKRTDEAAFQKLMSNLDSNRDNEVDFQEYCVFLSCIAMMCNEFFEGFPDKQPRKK
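Compound dosing: one dose per compound; test system: human S100A4 monomer with TAMRA-labelled myosin IIA peptide; probe or stimulus: TAMRA-labelled myosin IIA heavy-chain peptide probe, 5 nM; medium: HEPES buffer with Ca2+, pH 7.2; schedule: 5 min incubation before reading; benchmarks: neutral control DMSO, positive control TFP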
SIRT5 block: sirtuin-5 (human) deacylase inhibition. Purified SirT5, succinyl-peptide AMC, trypsin-coupled fluorescence. Q9NXA8. AID 652115. inhibition, % at 15 µM. hit rate 1.1% among 330,000; in the data active = inhibition above about 15%; inconclusive = no clear call, values can overlap the other calls
The depositor's hits bear a star; ? = inconclusive; . = no result given; ! = not confirmed by another sample. Only some compounds are listed: those with a hit (about 2.7% of all), similar ones and a draw of the others.

SMILES	AF4-AF9 inh	DENV2 CPE rescue	CaV13 FRET inh	S100A4 inh HTS	SIRT5 block
C[C@@H]1CN([C@@H](C)CO)C(=O)c2cc(N(C)C)ccc2O[C@H]1CN(C)Cc1ccc(Oc2ccccc2)cc1	44.6*	-1.0	.	-24.9	1.7
O=S(=O)(c1cccs1)N1CCCCN2[C@H](CO)[C@H](c3ccc(C4=CCCCC4)cc3)[C@@H]2C1	-5.1	-7.5	.	10.6	18.3*
COc1ccc2c3c(n(C)c2c1)[C@H](CO)N(C(=O)Nc1cccc(F)c1)CC31CCN(Cc2nccs2)CC1	.	-3.0	.	9.0	1.7
Cc1noc(C)c1NC(=O)N(C)C[C@H]1Oc2ccc(NC(=O)CCC(F)(F)F)cc2CC(=O)N([C@@H](C)CO)C[C@H]1C	-10.1	9.7	.	3.0	0.2
CCC(=O)N1C[C@@H](C)[C@H](OC)CN(C)C(=O)c2cc(NC(=O)C3CCOCC3)ccc2OC[C@@H]1C	1.6	3.6	.	38.7	.
Cc1ccc(-c2ccc([C@@H]3[C@H](CO)N4CCCCN(C)C[C@@H]34)cc2)cc1	10.9	-0.6	.	-3.5	1.0
CCN1C(=O)[C@H]2[C@@H](c3ccc(OC)cc3)N3C(=O)CN(CCOC)C(=O)[C@@]3(Cc3ccccc3)[C@H]2C1=O	.	65.7*	-10.4	2.4	-6.0
COCc1[nH]nc2c1C(c1ccc(C)cc1)NC2=O (configuration not stated)	.	?	-3.5	-2.9	1.2
CC(=O)N[C@H]1CC[C@@H](CCNC(=O)C2CCCC2)O[C@@H]1CO	1.1	27.0*	.	9.9	-3.5
C[C@H](CO)N1C[C@H](C)[C@H](CN(C)C(=O)C2CCOCC2)Oc2ncc(C3=CCCC3)cc2C1=O	-2.2	8.2	.	2.8	-0.6
O=C(NCC[C@@H]1CC[C@@H](NC(=O)c2cccnc2)[C@H](CO)O1)Nc1ccc(C(F)(F)F)cc1	25.9*	-4.0	.	-12.1	-0.5
C[C@@H]1CCCCO[C@@H](CN(C)S(=O)(=O)c2ccccc2)[C@@H](C)CN([C@H](C)CO)C(=O)c2cc(NC(=O)Nc3ccc(F)cc3)ccc2O1	0.7	-8.3	.	2.2	-1.6
O=C(Nc1ccccc1F)N[C@H]1CC[C@H](CCNS(=O)(=O)c2ccc(F)cc2)O[C@H]1CO	3.5	?	.	3.4	3.6
Cc1nc(N/N=C/c2cccc(F)c2)cc(N2CCOCC2)n1	-5.2	10.2	-19.7	1.8	-2.5
C[C@H](O)[C@@H]1CN2CCc3c([nH]c4ccccc34)[C@@H]2C[C@@H]1N(C)C(=O)Nc1ccc(Br)cc1	6.7	8.7	-7.5	-2.1	1.7
CCCNC(=O)N1C[C@@H]2[C@H](c3ccccc31)[C@H](CO)N2Cc1ccc2c(c1)OCO2	-0.8	5.2	.	0.8	2.5
O=C(NCc1nc2ccccc2[nH]1)C1=C[C@H](c2ccc(C(F)(F)F)cc2)C[C@H](OCCCCO)O1	2.3	21.3*	-4.4	2.4	-0.9
CN(C)C(=O)c1cccc(-c2ccc3c(c2)[C@H]2[C@H](CCN2C(=O)c2cccnc2)[C@@H](CO)N3)c1	.	31.1*	.	.	.
CCc1nc(SCc2ccccc2C)n[nH]1	-0.4	32.3*	-2.0	6.4	-8.4
Cc1ccccc1N1Cc2ccccc2C1=O	0.5	37.4*	-5.8	-3.6	-1.3
COc1cccc(NC(=O)N[C@H]2CC[C@H](CC(=O)N3CCN(C)CC3)O[C@@H]2CO)c1	-0.2	-3.4	.	4.7	-0.6
CC(C)C#Cc1ccc2c(c1)O[C@@H](CN(C)C(=O)c1cnccn1)[C@H](C)CN([C@@H](C)CO)S2(=O)=O	-2.5	-12.8	.	2.1	-1.4
COc1ccc(N2CCN(c3cc(C(=O)NC4CCCCC4)ncn3)CC2)cc1OC	8.6	22.2*	-13.1	-2.0	-2.1
C[C@H]1CN([C@@H](C)CO)C(=O)c2cccc(NC(=O)Nc3ccccc3)c2O[C@@H]1CN(C)C(=O)Nc1ccc2c(c1)OCO2	3.2	2.5	.	3.8	-9.2
C[C@@H]1CN([C@@H](C)CO)C(=O)c2cc(C#CC3CCCCC3)cnc2O[C@@H]1CN(C)S(=O)(=O)c1ccc(F)cc1	-2.0	4.5	-10.5	-4.3	-1.3
SMILES	AF4-AF9 inh	DENV2 CPE rescue	CaV13 FRET inh	S100A4 inh HTS	SIRT5 block
O=C(/C=C/[C@H]1O[C@@H](n2ccc(=O)[nH]c2=O)[C@H](O)[C@@H]1O)NCc1cccs1	-2.9	22.5*	-2.9	-6.5	10.4
C[C@@H]1CN([C@@H](C)CO)C(=O)c2cc(NC(=O)c3ccccc3)ccc2O[C@@H](C)CCCCO[C@@H]1CN(C)S(=O)(=O)c1cccs1	.	45.2*	.	.	.
CCC(=O)N1[C@H](CO)[C@@H](c2ccccc2)C12CN(CCC(F)(F)F)C2	2.2	3.5	.	2.6	15.4*
CCOc1ccccc1-c1nnc(CS(=O)(=O)c2ccccc2)o1	0.2	52.9*	-6.8	-1.6	-2.9
CCCNC(=O)C1(C)CCCN(Cc2ccc(Oc3ccccc3)cc2)C1 (configuration not stated)	0.9	0.5	-5.2	-0.9	-2.4
CC(=Nc1ccc(Br)cc1)c1sc2ccccc2c1O	-0.1	0.3	-3.6	-9.6	0.1
C[C@H]1CCCCO[C@@H](CN(C)C(=O)Nc2ccc(C(F)(F)F)cc2)[C@@H](C)CN([C@@H](C)CO)C(=O)c2cc(NS(=O)(=O)c3ccc(F)cc3)ccc2O1	-4.5	76.2*	.	7.5	8.3
O=C(c1cccnc1)N1C[C@@H]2[C@H](c3ccccc31)[C@H](CO)N2CC1CCCCC1	-0.3	29.2*	.	3.7	6.4
CC(C)NC(=O)NCC[C@H]1CC[C@@H](NS(=O)(=O)c2ccc(-c3ccccc3)cc2)[C@H](CO)O1	7.5	-3.0	.	17.4	31.0*
Cc1cc(=O)[nH]c2c1c(C)nn2-c1ccccc1	.	.	-3.5	.	.
C[C@H]1CN([C@@H](C)CO)C(=O)c2cccc(NC(=O)Nc3ccc(F)cc3)c2O[C@@H]1CN(C)C(=O)Nc1ccccc1	-1.4	-9.0	.	0.8	-4.7
COc1ccc(COC[C@]23Oc4ccccc4[C@H]([C@H]2COC(=O)c2ccccc2)N(C(=O)CC(C)=O)C(=O)N3C)cc1	0.5	12.7	.	0.0	4.7
O=C(Nc1nccs1)[C@H]1[C@H](CO)[C@H]2Cn3c(cccc3=O)[C@H]2N1C(=O)C1CCC1	1.3	-2.9	.	4.3	16.0*
Cc1ccc(N2CC(O)Cn3c2nc2c3c(=O)n(C)c(=O)n2C)cc1 (configuration not stated)	4.9	-4.7	-1.2	-4.3	0.7
O=C1c2ccccc2C(=O)c2c(NCCCN(CCO)CCO)cccc21	?	1.8	-6.4	-38.8	-0.9
Cc1noc(C)c1S(=O)(=O)Nc1ccc2c(c1)C(=O)N([C@H](C)CO)C[C@H](C)[C@@H](CN(C)C(=O)c1ccncc1)OCCCC[C@H](C)O2	-2.4	-1.4	.	-2.0	-3.6
CC(=O)Nc1cccc(NC(=O)c2cccc3cccnc23)c1	2.1	10.2	-4.1	-2.2	15.1*
O=C(NCc1cccs1)c1cccc(Nc2nc3ccc(Br)cc3[nH]2)c1	-17.6	22.3*	-4.2	-4.7	.
C[C@H]1CN([C@@H](C)CO)C(=O)CCCn2nncc2CO[C@@H]1CN(C)S(=O)(=O)c1ccc(Cl)cc1	-3.4	5.8	.	-3.7	1.7
O=C(C[C@@H]1CC[C@H]2[C@@H](COC[C@H](O)CN2C(=O)c2ccncc2)O1)NC1Cc2ccccc2C1	8.0	30.0*	.	2.3	-1.7
